Measurements as given in ChEMBL document CHEMBL1154236, “Monoterpenes from Paeonia albiflora and their inhibitory activity on nitric oxide production by lipopolysaccharide-activated microglia” (J Nat Prod, 2009).

Assays:
N9 [1] = assay: Antiinflammatory activity against mouse N9 cells assessed as LPS-induced nitric oxide production at 1 uM after 48 hrs by Griess reaction relative to control; settings: N9, 48 h
N9 [2] = assay: Antiinflammatory activity against mouse N9 cells assessed as LPS-induced nitric oxide production at 3 uM after 48 hrs by Griess reaction relative to control; settings: N9, 48 h
N9 [3] = assay: Antiinflammatory activity against mouse N9 cells assessed as LPS-induced nitric oxide production at 10 uM after 48 hrs by Griess reaction relative to control; settings: N9, 48 h
N9 [4] = assay: Antiinflammatory activity against mouse N9 cells assessed as LPS-induced nitric oxide production at 30 uM after 48 hrs by Griess reaction relative to control; settings: N9, 48 h
N9 [5] = assay: Antiinflammatory activity against mouse N9 cells assessed as inhibition of LPS-induced nitric oxide production after 48 hrs by Griess reaction relative to control; settings: N9, 48 h
N9 [6] = assay: Cytotoxicity against LPS-stimulated mouse N9 cells at 1 to 30 uM after 48 hrs by MTT assay; type: cell-based; settings: n9, 48 h
In short: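 N9 microglia seeded at 5 × 10^4 cells/well and exposed to compounds with LPS (1 µg/mL) for 48 h. MTT 0.25 mg/mL then added for 3 h at 37 °C. Formazan dissolved in DMSO and absorbance read at 490 nm.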

SMILES	NO production (% of LPS control) at 1 µM (N9 [1]) [%]	NO production (% of LPS control) at 3 µM (N9 [2]) [%]	NO production (% of LPS control) at 10 µM (N9 [3]) [%]	NO production (% of LPS control) at 30 µM (N9 [4]) [%]	IC50 (N9 [5]) [µM]	Activity (N9 [6])
C[C@@]12C[C@@]3(O)O[C@@H](O1)[C@]1(COC(=O)c4ccc(O)cc4)[C@@H]3C[C@]12O[C@@H]1O[C@H](CO)[C@@H](O)[C@H](O)[C@H]1O [OXYPAEONIFLORIN]	71.7	83	76.6	76.6	> 100	
C[C@@]12C[C@@]3(O)O[C@@H](O1)[C@]1(COC(=O)c4ccccc4)[C@@H]3C[C@]12O[C@@H]1O[C@H](CO[C@H]2O[C@H](CO)[C@@H](O)[C@H](O)[C@H]2O)[C@@H](O)[C@H](O)[C@H]1O	90.1	91.5	85.1	70.5	> 100	
CO[C@]12C[C@]3(C)O[C@H](O1)[C@]1(COC(=O)c4ccccc4)[C@@H]2C[C@]13O[C@@H]1O[C@H](CO)[C@@H](O)[C@H](O)[C@H]1O	111	109	107	90.4	> 100	
C[C@@]12C[C@@]3(O)O[C@@H](O1)[C@]1(COC(=O)c4ccc(O)cc4)[C@@H]3C[C@]12O[C@@H]1O[C@H](COC(=O)c2ccccc2)[C@@H](O)[C@H](O)[C@H]1O [MUDANPIOSIDE C]	71.8	66.7	57.5	38.5	12.8	
CO[C@H]1O[C@@]2(C)CC(=O)[C@H]3C[C@]2(O[C@@H]2O[C@H](COC(=O)c4cc(O)c(O)c(O)c4)[C@@H](O)[C@H](O)[C@H]2O)[C@]13COC(=O)c1ccccc1 [PAEONIDANIN B]	63	64.1	52.2	43.5	13.9	
C[C@@]12C[C@@]3(O)O[C@@H](O1)[C@]1(COC(=O)c4ccccc4)[C@H]3C[C@@]12O[C@@H]1O[C@H](CO)[C@@H](O)[C@H](O)[C@H]1O [PAEONIFLORIN]	100	87.8	79.5	66.7	27.8	
CO[C@H]1O[C@@]2(C)CC(=O)[C@H]3C[C@]2(O)[C@]13COC(=O)c1ccccc1 [PAEONIDANGENIN]	89.9	91.5	85	66.2	> 100	
COc1cc(C(=O)OC[C@H]2O[C@@H](O[C@@]34C[C@H]5[C@@]3(CO)[C@H]3O[C@]5(O)C[C@]4(C)O3)[C@H](O)[C@@H](O)[C@@H]2O)ccc1O [MUDANPIOSIDE E]	86.2	83.9	80.9	67.4	> 100	
CO[C@H]1O[C@@]2(C)CC(=O)[C@H]3C[C@]2(O[C@@H]2O[C@H](COC(=O)c4ccccc4)[C@@H](O)[C@H](O)[C@H]2O)[C@]13COC(=O)c1ccc(O)cc1 [PAEONIDANIN C]	106	111	94.3	80.3	> 100	
CO[C@]12C[C@]3(C)O[C@H](O1)[C@]1(CO)[C@@H]2C[C@]13O[C@@H]1O[C@H](CO)[C@@H](O)[C@H](O)[C@H]1O	101	104	97.4	78.9	> 100	
CO[C@@H]1C[C@]2(C)OC(=O)[C@]3(COC(=O)c4ccccc4)[C@@H]1C[C@@]23O[C@@H]1O[C@H](CO)[C@@H](O)[C@H](O)[C@H]1O	91.5	91.6	95.5	102	> 100	
C[C@]12CC(=O)[C@H]3C[C@]1(O[C@@H]1O[C@H](CO)[C@@H](O)[C@H](O)[C@H]1O)[C@]3(COC(=O)c1ccccc1)[C@@H](OC[C@H]1O[C@@H](O[C@@]34C[C@H]5[C@@]3(COC(=O)c3ccccc3)[C@H]3O[C@]5(O)C[C@]4(C)O3)[C@H](O)[C@@H](O)[C@@H]1O)O2 [PAEONIDANIN E]	102	102	88.8	69.2	64.7	
CC12CC3OC4O[C@H](CO)[C@@H](O)[C@H](O)[C@H]4OC34CC1C4(COC(=O)c1ccccc1)C(=O)O2 (stereo not given in full) [LACTIFLORIN]	89.4	91.5	86.7	81.2	> 100	
C[C@@]12CC(=O)[C@H]3C[C@]1(O)O[C@H](O2)[C@@H]3COC(=O)c1ccccc1 [PAEONIFLORIGENONE]	92.6	71.9	24.5	26.7		Toxic
COc1cc(/C=C/C(=O)CC(=O)/C=C/c2ccc(O)c(OC)c2)ccc1O [CURCUMIN]	86.6	75.6	56.1	35.2	13.5	
C[C@@]12C[C@@]3(O)O[C@@H](O1)[C@]1(COC(=O)c4ccccc4)[C@@H]3C[C@]12O[C@@H]1O[C@H](COC(=O)c2cc(O)c(O)c(O)c2)[C@@H](O)[C@H](O)[C@H]1O [GALLOYLPAEONIFLORIN]	82.1	84.4	62.1	69.5		Toxic
C[C@@]12C[C@@]3(O)O[C@@H](O1)[C@]1(COC(=O)c4ccccc4)[C@@H]3C[C@]12O[C@@H]1O[C@H](COC(=O)c2ccccc2)[C@@H](O)[C@H](O)[C@H]1O [BENZOYLPAEONIFLORIN]	86.3	81.4	79.5	68.6		Toxic
CO[C@H]1O[C@@]2(C)CC(=O)[C@H]3C[C@]2(O[C@@H]2O[C@H](COC(=O)c4ccccc4)[C@@H](O)[C@H](O)[C@H]2O)[C@]13COC(=O)c1ccccc1 [PAEONIDANIN A]	86.6	74.9	59.1	57.2	36.2	
CO[C@]12C[C@]3(C)O[C@H](O1)[C@]1(COC(=O)c4ccccc4)[C@@H]2C[C@]13O[C@@H]1O[C@H](COC(=O)c2ccccc2)[C@@H](O)[C@H](O)[C@H]1O	91.9	95.5	70.4	34.9	22.6	
C[C@@H]1CC(=O)[C@H]2C[C@]1(O)[C@]2(C)COC(=O)c1cc(O)c(O)c(O)c1 [PAEONIFLORONE]	91.3	83.8	67.5	64.1	61.8	
COc1cc(COC[C@H]2O[C@@H](O[C@@]34C[C@H]5[C@@]3(COC(=O)c3ccccc3)[C@H]3O[C@]5(O)C[C@]4(C)O3)[C@H](O)[C@@H](O)[C@@H]2O)ccc1O	107	106	99.8	90.1	> 100	
CO[C@H]1O[C@@]2(C)CC(=O)[C@H]3C[C@]2(O[C@@H]2O[C@H](CO[C@H]4O[C@@]5(C)CC(=O)[C@H]6C[C@]5(O[C@@H]5O[C@H](CO)[C@@H](O)[C@H](O)[C@H]5O)[C@]46COC(=O)c4ccccc4)[C@@H](O)[C@H](O)[C@H]2O)[C@]13COC(=O)c1ccccc1 [PAEONIDANIN D]	112	96.6	83.5	77.1		Toxic
CO[C@]12C[C@]3(C)O[C@H](O1)[C@]1(COC(=O)c4ccccc4)[C@@H]2C[C@]13O[C@@H]1O[C@H](COC(=O)c2cc(O)c(O)c(O)c2)[C@@H](O)[C@H](O)[C@H]1O	80.8	113	108	102	> 100	
C[C@]12C[C@@H](O)[C@H]3C[C@]1(O[C@@H]1O[C@H](COC(=O)c4ccccc4)[C@@H](O)[C@H](O)[C@H]1O)[C@]3(COC(=O)c1ccccc1)C(=O)O2 [PAEONIVAYIN]	86.7	88.3	82	82.6	> 100	
